Screening results deposited in PubChem by Broad Institute.
Pf Dd2 growth = P. falciparum Dd2 growth inhibitors, primary screen, SYBR Green fluorescence, single dose replicates. 72 h; hits give low values. activity change, % at 10 µM. 94,000 tested, 2.3% active. AID 1159554, 2015; in the data active means activity change below about -80%; inconclusive means no clear call, values can overlap the other calls
KDM4C inh = inhibitors of GASC-1 (KDM4C) histone demethylase, primary screen, biochemical, single concentration HTS; inhibition, % at 12.5 µM; AID 720574, 2013; Lysine-specific demethylase 4C (Homo sapiens), Q9H3R0; GST-KDM4C 2-372, H3K9me3 peptide, LANCE TR-FRET; 96,000 tested, 0.15% active;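 active means mean replicate inhibition above about 25%, with at least 55% of replicates also reaching it, limit read from the data, passing the limit was not always enough; inconclusive means only one of those two conditions met; inactive means neither condition met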
Target sequence (Q9H3R0 2-372 limits assumed): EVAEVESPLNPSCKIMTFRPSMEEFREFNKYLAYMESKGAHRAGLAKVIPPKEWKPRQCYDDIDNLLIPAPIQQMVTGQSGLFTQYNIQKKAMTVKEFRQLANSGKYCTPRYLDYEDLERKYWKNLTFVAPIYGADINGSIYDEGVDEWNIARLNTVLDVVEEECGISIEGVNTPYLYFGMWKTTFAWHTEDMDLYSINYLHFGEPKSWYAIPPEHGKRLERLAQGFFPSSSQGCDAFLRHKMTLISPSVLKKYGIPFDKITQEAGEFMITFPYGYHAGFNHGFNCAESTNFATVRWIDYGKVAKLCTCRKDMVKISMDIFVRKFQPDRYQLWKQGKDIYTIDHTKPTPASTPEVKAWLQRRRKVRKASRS
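System: N-terminal GST-fused human GASC-1 (KDM4C) fragment, residues 2-372 / Amount: 10 nM GST-KDM4C in enzyme reaction / Also added: H3K9me3 peptide with Fe(II)/2OG / Times: 30 min demethylation and 1 h detection at room temperature / Signal: LANCE TR-FRET / Read-out basis: Fall in 671/618 emission ratio as inhibition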
T cruzi growth-1 = T. cruzi intracellular proliferation inhibitors, primary screen, cell-based, beta-gal Tulahuen parasites, NIH3T3 host, luminescence | T. cruzi beta-gal in NIH3T3, GalScreen luminescence, 90 h | inhibition, % at 8.34 µM | 77,000 tested, 5.9% active;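 active means mean inhibition above about 93%, with at least 55% of replicates each passing it, limit read from the data, passing the limit was not always enough; inconclusive means only one of those two conditions holds; inactive means neither condition holds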
IDH1 R132H inh = inhibitors of IDH1 R132H reductase, primary screen, biochemical, plate reader, single point | diaphorase/resazurin fluorescence, 60 min | AID 624101, 2012 | 70,000 tested, 0.18% active | inhibition, % at 10 µM; in the data active means inhibition above about 34%; inconclusive means no clear call, values can overlap the other calls; inactive means below about 11%;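 further: 0% = DMSO and 100% = no enzyme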
T cruzi growth-2 = T. cruzi intracellular proliferation inhibitors, confirmation, cell-based, NIH3T3 host, beta-gal parasite, luminescence, cherry-pick; T. cruzi beta-gal in NIH3T3, GalScreen luminescence, 90 h; 5,600 tested, 72% active; inhibition, % at 8.35 µM; shares compounds with T cruzi growth-1;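 active means mean replicate inhibition above about 95% and at least 55% of replicates individually reaching it, limit read from the data; inconclusive means only one of the two criteria is met; inactive means neither criterion is met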
T cruzi growth-3 = inhibitors of intracellular T. cruzi replication, confirmation, NIH3T3 host cells, beta-gal parasites, cherry-pick, set 2. shares compounds with T cruzi growth-1. T. cruzi beta-gal in NIH3T3, GalScreen luminescence, 90 h. inhibition, % at 2.09 µM. 5,600 tested, 21% active;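 active means mean inhibition above about 95%, with at least 55% of replicates also reaching it, limit read from the data; inconclusive means meets just one of the two conditions; inactive means meets neither condition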;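 further: plate controls were neutral control median for no effect and positive control median for full effect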
NIH3T3 tox = cytotoxicity in mouse NIH/3T3 fibroblasts, confirmation, cytotoxicity control for T. cruzi proliferation inhibitor project, cell-based, cherry-pick, single point; shares compounds with T cruzi growth-1; NIH/3T3 viability, CellTiter-Glo ATP luminescence, 90 h; cytotoxicity (signal decrease), % at 8.35 µM; 5,600 tested, 14% active; AID 651742, 2012;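 active means mean signal decrease across replicates above about 35% based on untreated-well scatter, with enough replicates individually passing, limit read from the data; inconclusive means no rule stated though some were filed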;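 further: 0% = median of neutral control wells and 100% = median of positive control wells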
3T3 cytotox 2 = NIH/3T3 fibroblast cytotoxicity, confirmation, cytotoxicity control, cell-based, cherry-pick, single point, set 2. shares compounds with T cruzi growth-1. NIH/3T3 viability, CellTiter-Glo ATP luminescence, 90 h. inhibition, % at 24.9 µM. 5,600 tested, 56% active. AID 651744, 2012;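 active means mean loss of cell viability signal at or above a set limit, and enough replicates individually reaching it; inconclusive means meets only the mean limit or only the replicate share; inactive means meets neither condition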;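 further: 0% = median of neutral control wells and 100% = median of positive control wells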
* = called active by the depositor; ? = inconclusive; / = no result given. Hits are enriched below; roughly 5.9% of the tested compounds scored in any of these assays.

SMILES	Pf Dd2 growth	KDM4C inh	T cruzi growth-1	IDH1 R132H inh	T cruzi growth-2	T cruzi growth-3	NIH3T3 tox	3T3 cytotox 2
COC(=O)c1cc(OC)c(OC)cc1NC(=O)CSc1nc2ccccc2o1	/	/	/	0	/	/	/	/
Cc1ccc(S(=O)(=O)N2C(=O)CCC2C(=O)Nc2ccc(I)cc2)cc1 (stereo not given)	/	/	/	2	/	/	/	/
Cn1cnc(S(=O)(=O)N2CCCCN3[C@H](CO)[C@H](c4ccc(-c5ccccc5)cc4)[C@H]3C2)c1	17	-1	?	/	26	9	3	30*
CC(C)CC#Cc1ccc2c(c1)O[C@@H](CN(C)C(=O)Cc1ccccc1)[C@@H](C)CN([C@@H](C)CO)S2(=O)=O	-42	5	126*	11	103*	69	0	104*
Cc1ccc(S(=O)(=O)N(C)C[C@@H]2OCCCC[C@@H](C)Oc3ccc(NS(=O)(=O)c4cccs4)cc3C(=O)N([C@@H](C)CO)C[C@@H]2C)cc1	-74	-1	103*	/	104*	70	12	-2
CCc1ccc(-n2cc3c(c(C#N)c2=N)CC(C)(C)CC3=O)cc1	/	/	/	0	/	/	/	/
COc1cccc(-c2ccc([C@H]3[C@@H](CO)N4CCCCN(C(=O)NC(C)C)C[C@@H]34)cc2)c1	25	-2	105*	/	101*	41	11	3
C[C@H](CO)N1C[C@H](C)[C@@H](CN(C)Cc2cccnc2)OCc2ccccc2-c2c(n(C)c3ccccc23)C1=O	-10	2	?	/	75	44	16	25
C/C=C/c1ccc2c(c1)O[C@@H](CN(C)S(=O)(=O)c1ccccc1)[C@@H](C)CN([C@@H](C)CO)S2(=O)=O	-36	-2	65	-23	/	/	/	/
O=C(NCCCN1CCOCC1)c1cc2cc([N+](=O)[O-])ccc2oc1=O	/	/	/	0	/	/	/	/
CC(C)CC#Cc1ccc2c(c1)O[C@H](CN(C)Cc1ccccn1)[C@@H](C)CN([C@@H](C)CO)S2(=O)=O	-74	0	132*	-1	97*	114*	20	105*
C/C=C/c1ccc([C@H]2[C@@H](CO)N3CCCCN(CCC(F)(F)F)C[C@@H]23)cc1	-7	-1	85	/	/	/	/	/
O=C(c1ccccn1)N1CC[C@@H]2[C@H](CO)Nc3ccc(C#Cc4cccnc4)cc3[C@@H]21	-54	2	?	/	30	24	12	?
COc1ccc(NC(=O)Nc2ccc3c(c2)C(=O)N([C@H](C)CO)C[C@@H](C)[C@@H](CN(C)Cc2ccc4c(c2)OCO4)OCCCC[C@@H](C)O3)cc1	-78	-1	124*	0	100*	82	17	37*
CN(C)CCNc1oc(COc2ccc(Br)cc2)nc1C#N	/	/	/	0	/	/	/	/
C[C@H]1CN([C@@H](C)CO)S(=O)(=O)c2ccc(C3=CCCCC3)cc2O[C@H]1CN(C)S(=O)(=O)c1ccc(F)cc1	-83*	-2	125*	/	109*	105*	-10	50*
COc1cccc(NC(=O)N(C)C[C@H]2Oc3ncc(C#Cc4ccccc4)cc3C(=O)N([C@@H](C)CO)C[C@@H]2C)c1	-45	/	123*	/	112*	110*	-35	-1
C[C@H](CO)N1C[C@H](C)[C@H](CN(C)Cc2ccc(-c3ccccc3)cc2)Oc2c(NC(=O)c3nc4ccccc4s3)cccc2C1=O	-47	-4	64	/	/	/	/	/
O=C(CCCC(=O)Nc1cc(C(F)(F)F)ccc1Cl)Nc1cc(C(F)(F)F)ccc1Cl	/	/	/	0	/	/	/	/
C[C@@H]1CCCCO[C@@H](CN(C)C(=O)Nc2cccc3ccccc23)[C@H](C)CN([C@H](C)CO)C(=O)c2cc(NC(=O)Nc3ccc(F)cc3)ccc2O1	-51	-2	96*	1	102*	109*	-10	2
O=C(CC1CC1)Nc1ccc2c(c1)[C@@H]1C[C@@H](CC(=O)N3CCCCC3)O[C@H](CO)[C@@H]1O2	18	3	110*	-1	19	-45	-10	2
C[C@H]1CN([C@@H](C)CO)C(=O)c2cc(/C=C/c3ccccc3)cnc2O[C@@H]1CN(C)Cc1ccccc1	-59	0	106*	0	109*	79	24	103*
COc1ccc(OC)c(S(=O)(=O)N2CCC(C(=O)Nc3cccc(C(C)=O)c3)CC2)c1	/	/	/	0	/	/	/	/
O=C(C[C@H]1CC[C@@H]2[C@H](COC[C@@H](O)CN2Cc2ccc(Oc3ccccc3)cc2)O1)N1CCOCC1	-16	2	12	/	/	/	/	/
C[C@@H]1CN([C@H](C)CO)C(=O)c2cc(/C=C/c3ccccc3)cnc2O[C@@H]1CN(C)C(=O)C1CCCCC1	-71	0	30	/	/	/	/	/
Cc1ccccc1-c1ccc([C@H]2[C@@H](CO)N3CCCCN(C(=O)c4cccnc4)C[C@@H]23)cc1	48	0	103*	/	99*	102*	38*	49*
COc1cccc(NC(=O)CSc2nnnn2C)c1	/	/	/	1	/	/	/	/
CCCC#Cc1ccc2c(c1)O[C@H](CN(C)S(=O)(=O)c1cccc(F)c1)[C@H](C)CN([C@@H](C)CO)S2(=O)=O	-68	-1	124*	1	96*	99*	43*	76*
COc1ccc(NC(=O)Nc2ccc3c(c2)C(=O)N([C@@H](C)CO)C[C@H](C)[C@@H](CN(C)C(=O)Nc2ccc(C(F)(F)F)cc2)OCCCC[C@H](C)O3)cc1	-82*	1	?	/	107*	110*	16	13
